Screening data deposited in PubChem by several laboratories.
NR2E3 ag-1: agonists of human nuclear receptor NR2E3 | Q9Y5X4 | GST-NR2E3/biotin-RetCOR TR-FRET, 1536-well | inhibition of corepressor binding, % at 4.78 µM | 320,000 compounds, 0.12% hits;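 active means percent inhibition above the cutoff of mean plus 3 SD of all tested compounds, set per screening campaign, cut at about 20% in these data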;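 further: 0% = DMSO wells and 100% = biotin wells as full block of FRET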
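System: GST-tagged NR2E3 plus biotinylated RetCOR corepressor; Buffer or medium: pH 7.5 Tris-based buffer; Probe or stimulus: RetCOR corepressor, biotinylated, 7 nM; Doses: compound at 4.8 µM, single dose; Schedule: 5 h incubation at 4 °C; Technique: time-resolved FRET; Evaluation: percent inhibition of TR-FRET ratio; Replication: one well per compound, singlicate testing.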
DAX1 inh-1: inhibitors of human orphan nuclear receptor DAX1 (NR0B1); 340,000 compounds, 0.99% hits; P51843; inhibition, % at 6.75 µM; HEK293 Gal4-DAX1 luciferase reporter, luminescence;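 active means inhibition above the mean over all tested compounds plus 3 SD, cut at about 4.2% in these data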;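 further: 0% = DAX1-transfected cells with DMSO and 100% = empty-vector control cells with DMSO; inhibition shows as a rise in luminescence from relieved DAX1 repression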
Target sequence (P51843 207-470 limits assumed): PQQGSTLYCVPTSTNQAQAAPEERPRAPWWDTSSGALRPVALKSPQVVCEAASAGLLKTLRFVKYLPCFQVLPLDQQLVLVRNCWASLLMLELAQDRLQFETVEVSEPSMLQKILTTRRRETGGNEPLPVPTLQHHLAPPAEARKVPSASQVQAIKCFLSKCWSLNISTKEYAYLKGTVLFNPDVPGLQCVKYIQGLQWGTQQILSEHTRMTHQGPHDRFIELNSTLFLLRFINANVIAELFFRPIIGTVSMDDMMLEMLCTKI
NR2E3 ag-2: agonists of human NR2E3 nuclear receptor. CHO-S Gal4-NCOR/VP16-NR2E3 two-hybrid, luciferase. inhibition of corepressor binding, % at 3.98 µM. 360,000 compounds, 0.35% hits. AID 602229;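 active means inhibition above the mean of all tested compounds plus 3 SD, cut at about 70% in these data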;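 further: 0% = DMSO with NR2E3 transfected cells and 100% = cells lacking NR2E3 construct; higher means lower luciferase signal from less NR2E3 corepressor binding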
JMJD2C inh: blocks human GASC-1 demethylase activity. Q9H3R0. GST-JMJD2C(1-420) H3K9me3 demethylation, DELFIA europium. inhibition, % at 2.35 µM. 330,000 compounds, 0.069% hits;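 active means more than half of a compound's replicate wells show inhibition beyond 50%, single wells judged on their own value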;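 further: signal counts dimethyl H3K9 product captured on neutravidin plate; 0% = median of DMSO wells and 100% = 0.3 times that DMSO median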
Target sequence (Q9H3R0 1-420 limits assumed): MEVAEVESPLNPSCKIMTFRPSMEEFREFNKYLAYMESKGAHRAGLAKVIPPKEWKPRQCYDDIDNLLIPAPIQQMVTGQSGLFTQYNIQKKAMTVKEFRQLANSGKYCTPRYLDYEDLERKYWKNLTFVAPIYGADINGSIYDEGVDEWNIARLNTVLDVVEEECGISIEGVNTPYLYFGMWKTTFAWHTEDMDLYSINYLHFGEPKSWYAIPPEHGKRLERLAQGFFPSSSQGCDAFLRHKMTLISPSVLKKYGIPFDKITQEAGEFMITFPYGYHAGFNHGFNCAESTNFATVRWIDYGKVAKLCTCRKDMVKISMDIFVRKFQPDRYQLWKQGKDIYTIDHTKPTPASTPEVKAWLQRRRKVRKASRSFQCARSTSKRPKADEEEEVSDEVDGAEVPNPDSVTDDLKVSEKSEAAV
DAX1 inh-2: DAX1 (NR0B1) inhibition, primary screen. HEK293T StAR-luciferase reporter, SF-1/DAX-1 repression relief. inhibition, % at 6.8 µM. 370,000 compounds, 1.1% hits;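 active means inhibition above the mean over all tested compounds plus 3 SD, cut at about 3.6% in these data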;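 further: 0% = DAX-1 cells with DMSO and 100% = cells lacking DAX-1 with DMSO; higher inhibition means more luminescence from relief of DAX-1 repression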
SMARCA2 activ: activators of SMARCA2 function; MG213 cells, MMTV-luciferase reporter, dexamethasone, overnight; activation, % at 9.1 µM; 370,000 compounds, 1% hits; AID 652017; in the data active means activation above about 7.8%;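 further: 0% = vehicle wells and 100% = reference activator wells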
NR2E3 ag conf: confirmation of human NR2E3 agonists; 2,300 compounds, 51% hits; AID 624378; shares compounds with NR2E3 ag-2; CHO-S mammalian two-hybrid NR2E3-NCOR, luciferase luminescence; inhibition, % at 3.98 µM;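 active means average inhibition above a cutoff equal to the mean inhibition of all tested compounds plus one SD, cut at about 70% in these data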;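 further: 0% = DMSO in NR2E3 cells and 100% = DMSO in cells lacking NR2E3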
GAL4-VP16 luc: GAL4-VP16 reporter inhibition in NR2E3 agonist counterscreen. shares compounds with NR2E3 ag-2. CHO-S GAL4-VP16 luciferase reporter, luminescence. inhibition, % at 3.98 µM. 2,300 compounds, 29% hits;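 active means mean inhibition above a cutoff equal to the average over all tested compounds plus one standard deviation, cut at about 70% in these data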;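 further: luciferase from a UAS reporter driven by GAL4-VP16 transactivation; 0% = DMSO with VP16-transfected cells and 100% = DMSO with cells lacking VP16; higher means less reporter light so more repression of VP16 activity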
Numbers without * were called inactive; ? = inconclusive; . = not tested or not shown. A selection: hits, their analogues and other compounds. The true share with any hit is near 3.2%.

SMILES	NR2E3 ag-1	DAX1 inh-1	NR2E3 ag-2	JMJD2C inh	DAX1 inh-2	SMARCA2 activ	NR2E3 ag conf	GAL4-VP16 luc
Cc1cc(C)cc(N(CC(=O)NC2CCC(C)CC2)S(=O)(=O)c2ccc(Cl)s2)c1 (stereo not given)	.	.	.	.	0.4	3.0	.	.
c1ccc(CC2CCN(c3ncnc4sccc34)CC2)cc1	.	-3.3	80.2*	-21.6	-2.9	-7.3	97.2*	82.6*
CCc1ccc(NC(=O)c2ccc(F)c(S(=O)(=O)NCC3COc4ccccc4O3)c2)cc1 (stereo not given)	-0.6	-2.9	56.8	4.2	-2.3	-4.3	55.3	46.2
CN(C)S(=O)(=O)c1ccc(C(=O)Nc2nnc(SCC(=O)NCC3CCCO3)s2)cc1 (stereo not given)	-0.7	-0.1	-12.3	4.1	1.7	5.0	.	.
COC(=O)C1CN(Cc2ccccc2)CCS(=O)(=O)N1Cc1ccccc1 (stereo not given)	.	.	.	.	-0.1	4.0	.	.
CCCCOc1nc(N2CCOCC2)nc(C)c1[N+](=O)[O-]	0.0	0.4	0.2	5.3	0.1	-1.5	.	.
CCOC(=O)N1CCN(C(=O)C[C@H]2C(=O)N(Cc3ccc(OC)cc3)C3=CCCCC[C@@]32C(=O)OC)CC1	.	.	.	.	-0.8	-1.7	.	.
CC(C)(C)OC(=O)/C=C/[C@@H](CC1CCCC1)Sc1ccc(C(C)(C)C)cc1	.	.	.	.	0.2	0.5	.	.
COc1ccccc1NC(=O)OCCCN1CCC2(CCC(C)CC2)C1=O (stereo not given)	.	.	.	.	-0.7	-0.7	.	.
COc1cc(Br)cc(/C=C/c2ccc3cccc(O)c3n2)c1OC	-2.9	0.1	-31.8	-15.5	-0.5	-0.1	.	.
O[C@@H]1[C@@H](O)C=C2CCN3Cc4cc5c(cc4[C@H]1C23)OCO5 (stereo not given in full)	2.5	-4.2	89.2*	.	-7.2	-3.5	92.1*	85.4*
CCN(Cc1cn(CC2CCCCC2)nn1)S(=O)(=O)c1ccccc1Br	.	.	.	.	-0.3	-2.4	.	.
C=CCCC1CN(Cc2ccc(OC)cc2)S(=O)(=O)c2c(Oc3ccc(OC)cc3)cccc2O1 (stereo not given)	.	.	.	.	0.1	-0.7	.	.
Nc1ncn([C@@H]2O[C@H](CO)[C@@H](O)[C@H]2O)c(=O)n1	-3.5	-4.3	53.8	-30.3	-4.0	0.1	40.0	39.4
COc1ccc(CN2C(=NC(=O)C3CCCO3)SC3CS(=O)(=O)CC32)cc1OC (stereo not given)	-0.9	-0.1	-12.1	-7.3	-1.4	-1.9	.	.
COc1ccc(-c2csc(NC(=O)c3ccccc3NS(=O)(=O)c3ccc(C)cc3)n2)cc1	0.3	-2.5	95.0*	?	-1.9	-3.4	98.2*	84.7*
CC(NC(=O)CCc1nnc(Cc2cccc(C(F)(F)F)c2)o1)C1CC1 (stereo not given)	1.8	1.2	-67.1	1.5	0.6	3.9	.	.
COc1ccc(S[C@]2(C(=O)N(C)C)CC(=O)N(c3ccc(Cl)cc3)[C@@H]2c2ccc(OC)cc2)cc1	.	.	.	.	-2.0	-2.1	.	.
C=CCNC(=S)Nc1nc2c(cc1C(=O)OCC)CCCC2	1.1	-0.1	-11.3	-0.4	-0.1	-3.2	.	.
O=[N+]([O-])c1ccc(NS(=O)(=O)c2ccc(Cl)c(Cl)c2)cc1	.	.	101.4*	.	-1.9	-8.7	99.3*	91.3*
CC(C)OC(=O)NCCOC(=O)Nc1ccc(Cl)c(Cl)c1	-1.2	-1.0	63.9	-2.9	-1.4	-2.9	92.1*	74.4*
COc1cccc(-c2ncn(CCc3ccccc3OC)c2CC(C)C)c1	.	.	.	.	-2.2	-5.9	.	.
Cc1ccc(NC(=S)NC2CCSc3ccccc32)cc1C (stereo not given)	1.0	-0.4	66.0	2.7	-2.6	0.3	-7.7	17.1
NC(=O)c1ccc(Oc2ncc(C(F)(F)F)cc2Cl)cc1	1.1	-0.5	-37.3	1.9	0.7	-1.9	.	.
CCN(CC)c1ccc(-c2nn3c(-c4ccccc4Cl)nnc3s2)cc1	.	.	.	.	-1.6	0.6	.	.
SMILES	NR2E3 ag-1	DAX1 inh-1	NR2E3 ag-2	JMJD2C inh	DAX1 inh-2	SMARCA2 activ	NR2E3 ag conf	GAL4-VP16 luc
Cc1cccc(C(=O)OCC(=O)N2CCc3ccccc3C2)c1O	.	-0.3	-106.1	1.8	-0.5	0.4	.	.
CCN1CCSc2ccc(C(=O)Nc3ccc(NC(C)=O)cc3)cc21	1.7	-1.5	1.0	-0.2	0.4	-2.6	.	.
CN(Cc1cccc(F)c1)C(=O)c1cccc(S(=O)(=O)N2CCN(Cc3ccccc3)CC2)c1	-2.0	0.0	60.9	12.1	-2.4	-3.1	49.7	35.8
COc1ccccc1NC(CC(=O)c1ccccc1)C(=O)OCC(=O)c1ccc(C)cc1 (stereo not given)	-2.6	3.1	-120.4	-11.3	2.9	2.7	.	.
CN(C(=O)COc1ccccc1C(=O)NCCOc1ccccc1)c1ccccc1	6.8	-6.3	76.6*	0.0	-4.0	-6.1	80.3*	67.5
COCC1CCN(C(=O)c2cc(COc3ccc4ncccc4c3)on2)CC1	3.8	-2.1	67.9	-13.1	-2.5	-5.6	90.7*	75.0*
O=C1C(NC(=O)C(F)(F)Br)CCCCN1Cc1cccc(C(F)(F)F)c1 (stereo not given)	.	.	.	.	-1.2	-0.5	.	.
Cc1ccc(-c2nnc3n2N=C(c2ccc(-c4ccccc4)cc2)CS3)cc1	.	.	.	.	-2.2	-4.0	.	.
COc1cccc(NC(=O)Nc2ccc(Cc3ccncc3)cc2)c1	-2.6	-1.0	55.3	0.8	-0.5	-1.8	41.5	30.2
CCCCCCCCNS(=O)(=O)CC1NCc2ccccc21 (stereo not given)	.	.	.	.	-0.1	-1.6	.	.
Cc1ccc(/C=C2\SC(=S)N(CCCC(=O)Nc3ccc(O)cc3)C2=O)cc1	2.0	-4.2	77.8*	-1.4	-2.1	-9.8	-2.7	62.6
Cc1ccc(NC(=O)c2c(C(F)(F)F)nn(C)c2SCc2ccc(Cl)cc2)cc1C	0.5	0.0	-20.2	0.5	-0.7	1.6	.	.
O=C(Nc1nc(-c2ccccc2)cs1)c1ccco1	3.6	0.6	-101.9	1.8	1.2	0.8	.	.
O=C(NC1CCCC1)c1cc(COc2ccc3ncccc3c2)on1	-2.1	-7.0	95.3*	-3.4	.	.	94.6*	84.5*
Cc1cc(C)cc(NC(=O)c2ccc([N+](=O)[O-])o2)c1	.	.	83.5*	-5.4	-4.1	4.2	51.5	40.9
CCOC(=O)c1sc(NC(=O)Cc2ccccc2OC)nc1C	0.6	0.1	-9.5	5.6	0.3	0.8	.	.
CN(C(=O)c1ccccc1OCC(=O)Nc1ccc(Br)cc1)c1ccccc1	.	.	.	.	-1.5	-4.5	.	.
CCCCOc1ccc(CONS(=O)(=O)c2ccc(NC(C)=O)cc2)cc1Cl	-5.0	-0.8	49.8	-5.1	-0.1	0.1	81.2*	53.9
